Assay results as given in ChEMBL document CHEMBL1255177, “Search for influence of spatial properties on affinity at α1-adrenoceptor subtypes for phenylpiperazine derivatives of phenytoin” (Bioorg Med Chem Lett, 2010).

Key:
[1] = target: T1, Alpha-1D adrenergic receptor (Rattus norvegicus, UniProt P23944); test: Antagonist activity at adrenergic Alpha-1D receptor in rat aorta; format: functional, tissue-based; conditions: read-out: pA2 (converted)
T1 sequence (P23944 whole entry): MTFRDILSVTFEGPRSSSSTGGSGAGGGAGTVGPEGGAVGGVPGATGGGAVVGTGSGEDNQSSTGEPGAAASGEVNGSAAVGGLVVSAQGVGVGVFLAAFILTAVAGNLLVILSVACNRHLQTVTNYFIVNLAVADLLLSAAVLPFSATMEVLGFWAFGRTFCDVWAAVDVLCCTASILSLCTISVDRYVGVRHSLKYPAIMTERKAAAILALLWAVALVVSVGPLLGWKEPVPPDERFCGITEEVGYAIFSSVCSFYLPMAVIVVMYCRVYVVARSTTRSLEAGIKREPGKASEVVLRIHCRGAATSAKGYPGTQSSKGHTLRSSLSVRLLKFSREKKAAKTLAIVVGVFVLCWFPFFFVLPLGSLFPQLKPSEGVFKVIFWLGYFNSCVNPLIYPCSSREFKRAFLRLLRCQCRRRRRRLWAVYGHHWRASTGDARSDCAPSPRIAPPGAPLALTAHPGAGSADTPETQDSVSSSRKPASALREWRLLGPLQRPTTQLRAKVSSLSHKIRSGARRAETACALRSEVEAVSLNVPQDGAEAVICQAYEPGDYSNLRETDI
Outline: (§1)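 Isolated tissues: guinea pig spleen (α1B), rat aorta (α1D), rat tail artery (α1A). Two cumulative noradrenaline concentration-response curves per tissue, 60 min apart, without then with antagonist. Apparent pA2 = −log[B] + log(r − 1), where r is the ratio of agonist EC50 with and without antagonist. EC50 taken at the curve midpoint. Means ± SEM, 4–8 separate experiments.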

[2] = target: Alpha-1 adrenergic receptor (Rattus norvegicus); test: Binding affinity to adrenergic alpha1 receptor in rat brain
[3] = target: Alpha-1B adrenergic receptor (Cavia porcellus); test: Antagonist activity at adrenergic Alpha-1B receptor in guinea pig spleen; conditions: read-out: pA2 (converted)
[4] = target: T2, Alpha-1A adrenergic receptor (Rattus norvegicus, UniProt P43140); test: Antagonist activity at adrenergic alpha1A receptor in rat tail artery; format: functional, tissue-based; conditions: read-out: pA2 (converted); outline: as §1
T2 sequence (P43140 whole entry): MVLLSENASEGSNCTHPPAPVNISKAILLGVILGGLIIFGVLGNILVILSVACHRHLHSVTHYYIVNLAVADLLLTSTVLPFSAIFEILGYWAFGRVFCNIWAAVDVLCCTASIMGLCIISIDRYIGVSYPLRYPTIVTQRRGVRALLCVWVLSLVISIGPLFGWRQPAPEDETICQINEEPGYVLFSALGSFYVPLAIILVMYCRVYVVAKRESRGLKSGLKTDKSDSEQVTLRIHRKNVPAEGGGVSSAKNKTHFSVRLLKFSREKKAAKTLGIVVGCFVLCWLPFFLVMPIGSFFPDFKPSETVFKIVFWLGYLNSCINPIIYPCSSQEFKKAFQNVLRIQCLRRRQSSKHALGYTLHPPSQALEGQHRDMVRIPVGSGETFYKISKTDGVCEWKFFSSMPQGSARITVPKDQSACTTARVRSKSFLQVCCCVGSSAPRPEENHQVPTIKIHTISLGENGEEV

Row | SMILES | Kb [1] [nM] | Ki [2] [nM] | Kb [3] [nM] | Kb [4] [nM]
1 | COc1ccccc1N1CCN(CC(O)CN2C(=O)NC(=O)C2(c2ccccc2)c2ccccc2)CC1 (centres undefined) | 112 | – | – | –
2 | CN1C(=O)N(CC(O)CN2CCN(c3ccccc3F)CC2)C(c2ccccc2)(c2ccccc2)C1=O (centres undefined) | 245 | 562 | 1820 | 891
3 | COC(=O)CN1C(=O)N(CC(O)CN2CCN(c3ccccc3)CC2)C(c2ccccc2)(c2ccccc2)C1=O (centres undefined) | 4370 | – | – | –
4 | CCOc1ccccc1N1CCN(CC(O)CN2C(=O)N(C)C(=O)C2(c2ccccc2)c2ccccc2)CC1 (centres undefined) | 195 | – | – | –
5 | COc1ccccc1N1CCN(CC(O)CN2C(=O)N(C)C(=O)C2(c2ccccc2)c2ccccc2)CC1 (centres undefined) | 141 | – | – | –
6 | COC(=O)CN1C(=O)N(CC(O)CN2CCN(c3ccccc3OC)CC2)C(c2ccccc2)(c2ccccc2)C1=O (centres undefined) | 295 | 200 | 1260 | 224

Next, values leading:

Row | Kb [1] [nM] | Ki [2] [nM] | Kb [3] [nM] | Kb [4] [nM] | SMILES
7 | 269 | – | – | – | CCOc1ccccc1N1CCN(CC(O)CN2C(=O)N(C(C)C(=O)OC)C(=O)C2(c2ccccc2)c2ccccc2)CC1 (centres undefined)
8 | 1350 | – | – | – | CCOC(=O)CN1C(=O)N(CC(O)CN2CCN(c3ccccc3OC)CC2)C(c2ccccc2)(c2ccccc2)C1=O (centres undefined)
9 | 70.8 | – | – | – | CCOC(=O)C(C)N1C(=O)N(CC(O)CN2CCN(c3ccccc3OC)CC2)C(c2ccccc2)(c2ccccc2)C1=O (centres undefined)
10 | 347 | 105 | 851 | 155 | COC(=O)C(C)N1C(=O)N(CC(O)CN2CCN(c3ccccc3OC)CC2)C(c2ccccc2)(c2ccccc2)C1=O (centres undefined)
